In ChEMBL document CHEMBL3861996, “Arylsulfonamide derivatives of (aryloxy)ethyl pyrrolidines and piperidines as α1-adrenergic receptor antagonist with uro-selective activity” (Bioorg Med Chem, 2016):
pEC50: −log10 of the molar value.

Experiments:
Rattus norvegicus [1] = species on record: Rattus norvegicus; assay: Selectivity ratio of Ki for alpha2 adrenergic receptor in rat brain cerebral cortex membranes to Ki for alpha1 adrenergic receptor in rat brain cerebral cortex membranes; format: cell membranes
Procedure, shortened: (§1)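 Rat cerebral cortex homogenized in ice-cold 50 mM Tris–HCl (pH 7.6), spun at 20,000 g for 20 min (0–4 °C), resuspended and spun again. Membranes incubated with 0.2 nM [3H]-prazosin (α1) or 2 nM [3H]-clonidine (α2) and seven to eight compound concentrations (10^-11 to 10^-4 M). Non-specific binding defined with 10 µM phentolamine (prazosin) or 10 µM clonidine (clonidine). Ended by GF/C filtration, counted by liquid scintillation. Run in duplicate; Ki from two independent experiments.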

[2] = molecular target: T1, Adrenergic receptor alpha-2 (Rattus norvegicus, UniProt P22086+P19328+P22909); assay: Displacement of [3H]-Clonidine from alpha2 adrenergic receptor in rat brain cerebral cortex membranes by liquid scintillation counting analysis; format: cell membranes, Membrane; procedure, shortened: as §1
T1 sequence (P22086 whole entry): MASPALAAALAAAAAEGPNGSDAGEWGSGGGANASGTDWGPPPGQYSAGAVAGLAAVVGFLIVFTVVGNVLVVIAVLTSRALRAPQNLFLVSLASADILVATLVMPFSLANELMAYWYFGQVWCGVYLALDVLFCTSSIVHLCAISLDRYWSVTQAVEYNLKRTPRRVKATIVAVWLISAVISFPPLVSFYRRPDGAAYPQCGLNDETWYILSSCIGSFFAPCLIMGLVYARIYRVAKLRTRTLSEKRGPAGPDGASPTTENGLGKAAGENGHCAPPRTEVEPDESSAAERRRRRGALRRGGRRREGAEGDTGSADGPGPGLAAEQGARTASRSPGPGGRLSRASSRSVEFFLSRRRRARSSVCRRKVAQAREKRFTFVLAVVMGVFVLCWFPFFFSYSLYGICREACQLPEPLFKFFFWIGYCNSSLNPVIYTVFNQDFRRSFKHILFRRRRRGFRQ
T1 sequence (P19328 whole entry): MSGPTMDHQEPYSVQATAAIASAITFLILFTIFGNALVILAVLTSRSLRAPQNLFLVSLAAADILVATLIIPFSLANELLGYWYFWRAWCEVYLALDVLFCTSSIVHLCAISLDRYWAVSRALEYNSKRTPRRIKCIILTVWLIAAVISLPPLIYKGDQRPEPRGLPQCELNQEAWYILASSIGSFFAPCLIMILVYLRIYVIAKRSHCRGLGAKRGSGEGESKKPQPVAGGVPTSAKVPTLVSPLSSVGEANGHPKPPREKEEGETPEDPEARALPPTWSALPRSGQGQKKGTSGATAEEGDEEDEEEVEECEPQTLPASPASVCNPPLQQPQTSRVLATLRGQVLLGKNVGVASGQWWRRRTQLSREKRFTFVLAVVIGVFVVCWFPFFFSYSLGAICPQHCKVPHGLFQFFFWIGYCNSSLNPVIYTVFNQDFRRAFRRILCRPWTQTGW
T1 sequence (P22909 whole entry): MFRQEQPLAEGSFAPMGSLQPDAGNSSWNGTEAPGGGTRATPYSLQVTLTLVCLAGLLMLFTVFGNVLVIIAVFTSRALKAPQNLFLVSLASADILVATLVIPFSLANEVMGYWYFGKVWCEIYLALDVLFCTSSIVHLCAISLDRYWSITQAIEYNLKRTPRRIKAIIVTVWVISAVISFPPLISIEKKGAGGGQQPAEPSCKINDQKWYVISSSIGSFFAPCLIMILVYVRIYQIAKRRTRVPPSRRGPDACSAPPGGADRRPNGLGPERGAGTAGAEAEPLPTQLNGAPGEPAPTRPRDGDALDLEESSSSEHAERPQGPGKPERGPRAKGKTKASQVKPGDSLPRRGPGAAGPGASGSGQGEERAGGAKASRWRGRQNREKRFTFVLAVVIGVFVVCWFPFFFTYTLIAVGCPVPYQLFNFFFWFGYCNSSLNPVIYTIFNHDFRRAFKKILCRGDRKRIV

[3] = molecular target: T2, Adrenergic receptor alpha-1 (Rattus norvegicus, UniProt P15823+P23944+P43140); assay: Displacement of [3H]-Prazosin from alpha1 adrenergic receptor in rat brain cerebral cortex membranes by liquid scintillation counting analysis; format: cell membranes, Membrane; procedure, shortened: as §1
T2 sequence (P15823 whole entry): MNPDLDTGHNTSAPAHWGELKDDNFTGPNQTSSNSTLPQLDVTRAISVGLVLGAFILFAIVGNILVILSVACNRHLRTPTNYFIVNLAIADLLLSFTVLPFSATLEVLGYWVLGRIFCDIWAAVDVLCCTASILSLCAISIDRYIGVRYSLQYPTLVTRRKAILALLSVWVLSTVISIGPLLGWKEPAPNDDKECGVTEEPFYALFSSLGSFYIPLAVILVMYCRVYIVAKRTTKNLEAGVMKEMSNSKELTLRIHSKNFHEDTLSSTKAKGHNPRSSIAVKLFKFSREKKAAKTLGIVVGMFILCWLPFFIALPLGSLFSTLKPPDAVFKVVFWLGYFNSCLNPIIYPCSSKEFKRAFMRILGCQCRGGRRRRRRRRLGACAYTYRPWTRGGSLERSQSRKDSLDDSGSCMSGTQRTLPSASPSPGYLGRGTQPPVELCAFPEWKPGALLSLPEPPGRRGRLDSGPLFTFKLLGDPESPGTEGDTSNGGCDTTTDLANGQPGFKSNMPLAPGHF
T2 sequence (P23944 whole entry): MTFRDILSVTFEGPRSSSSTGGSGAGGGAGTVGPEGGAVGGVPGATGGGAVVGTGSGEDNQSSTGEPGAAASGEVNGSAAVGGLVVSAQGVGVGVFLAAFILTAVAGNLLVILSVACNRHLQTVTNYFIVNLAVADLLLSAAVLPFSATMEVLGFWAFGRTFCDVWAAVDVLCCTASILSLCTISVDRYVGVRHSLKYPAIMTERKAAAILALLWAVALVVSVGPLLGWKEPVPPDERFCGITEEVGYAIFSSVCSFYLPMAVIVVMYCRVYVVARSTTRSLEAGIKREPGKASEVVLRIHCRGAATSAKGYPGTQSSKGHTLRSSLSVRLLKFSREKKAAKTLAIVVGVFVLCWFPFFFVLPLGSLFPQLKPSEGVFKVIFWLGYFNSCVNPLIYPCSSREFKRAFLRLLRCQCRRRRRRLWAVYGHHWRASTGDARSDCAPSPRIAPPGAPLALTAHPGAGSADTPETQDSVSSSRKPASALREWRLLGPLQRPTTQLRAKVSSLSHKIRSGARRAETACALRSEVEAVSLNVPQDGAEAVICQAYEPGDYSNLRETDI
T2 sequence (P43140 whole entry): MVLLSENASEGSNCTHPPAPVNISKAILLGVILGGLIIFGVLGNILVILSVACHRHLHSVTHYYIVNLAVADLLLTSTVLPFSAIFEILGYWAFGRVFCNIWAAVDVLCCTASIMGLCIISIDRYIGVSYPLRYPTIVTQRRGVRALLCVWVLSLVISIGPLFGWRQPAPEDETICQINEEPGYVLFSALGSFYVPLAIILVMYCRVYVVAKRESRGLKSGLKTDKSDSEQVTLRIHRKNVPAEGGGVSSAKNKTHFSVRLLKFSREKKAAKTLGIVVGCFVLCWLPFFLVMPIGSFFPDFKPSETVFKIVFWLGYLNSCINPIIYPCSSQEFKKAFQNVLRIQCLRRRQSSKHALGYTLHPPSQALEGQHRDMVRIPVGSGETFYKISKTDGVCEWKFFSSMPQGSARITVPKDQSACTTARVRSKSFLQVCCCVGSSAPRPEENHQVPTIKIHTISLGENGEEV

Rattus norvegicus [4] = assay: Hypotensive activity in normotensive anesthetized Wistar rat assessed as decrease in systolic blood pressure at 2 mg/kg, iv administered as single dose measured 60 mins post dose relative to control; format: functional; conditions: 1 h
Procedure, shortened: (§2)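 Male Wistar rats (200–250 g), groups of six, anaesthetized with thiopental 70 mg/kg ip. Left carotid artery cannulated with heparinized saline-filled tubing for pressure recording. Compounds dissolved in water and given once iv. Blood pressure taken at 0 min (control) and over 60 min afterward. Data as mean ± SEM, analysed by one-way ANOVA with Dunnett's test against 0 min.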

Rattus norvegicus [5] = assay: Hypotensive activity in normotensive anesthetized Wistar rat assessed as decrease in diastolic blood pressure at 2 mg/kg, iv administered as single dose measured 60 mins post dose relative to control; format: functional; conditions: 1 h; procedure, shortened: as §2
[6] = molecular target: T3, Alpha-1B adrenergic receptor (Homo sapiens, UniProt P35368); assay: Intrinsic activity at human alpha1B adrenergic receptor expressed in CHOK1 cells co-expressing aequorin assessed as inhibition of agonist induced calcium mobilization preincubated for 15 mins followed by agonist addition measured for 20 secs in presence of coelenterazine H by luminescence assay; format: cell-based, CHO-K1
T3 sequence (P35368 whole entry): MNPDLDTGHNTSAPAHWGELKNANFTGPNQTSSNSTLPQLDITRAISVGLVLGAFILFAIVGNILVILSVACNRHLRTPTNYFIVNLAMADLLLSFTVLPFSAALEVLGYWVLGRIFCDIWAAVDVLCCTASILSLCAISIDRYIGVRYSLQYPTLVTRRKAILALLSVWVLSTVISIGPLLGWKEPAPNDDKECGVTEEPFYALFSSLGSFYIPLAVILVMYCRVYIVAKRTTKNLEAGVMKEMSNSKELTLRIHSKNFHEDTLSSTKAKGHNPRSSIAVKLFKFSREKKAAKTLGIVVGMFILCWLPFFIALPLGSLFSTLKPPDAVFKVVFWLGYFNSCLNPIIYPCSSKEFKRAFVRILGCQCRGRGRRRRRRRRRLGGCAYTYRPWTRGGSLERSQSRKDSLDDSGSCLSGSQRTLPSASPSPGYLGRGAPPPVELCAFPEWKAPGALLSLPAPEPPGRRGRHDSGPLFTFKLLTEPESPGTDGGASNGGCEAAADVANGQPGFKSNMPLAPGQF
Procedure, shortened: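 Frozen ready-to-use cells stably expressing α1B receptor and aequorin, resuspended in assay buffer with 5 µM coelenterazine h and rotated overnight at rt in the dark. Diluted to 5000 cells/20 µL. Agonist mode: cells injected onto ligands, light recorded 20 s. Antagonist mode: 15 min with compound at room temperature, then agonist at 3× EC80 final, light recorded 20 s. Mean EC50 from three experiments.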

Row | Structure (SMILES) | Ratio Ki (Rattus norvegicus [1]) | Ki [2] [nM] | Ki [3] [nM] | inhibition in vivo at 2 mg/kg (Rattus norvegicus [4]) [%] | inhibition in vivo at 2 mg/kg (Rattus norvegicus [5]) [%] | pEC50 [6]
1 | CC(C)Oc1ccccc1OCCN1CC[C@@H](NS(=O)(=O)c2cc(Cl)ccc2F)C1 | 4 | 398 | 106 |  |  | 
2 | COc1ccccc1OCCN1CC[C@@H](NS(=O)(=O)c2cccc(Cl)c2F)C1 | 8 | 1944 | 241 |  |  | 
3 | CC(C)Oc1ccccc1OCCN1CC[C@@H](NS(=O)(=O)c2cccc(Cl)c2F)C1 | 2 | 378 | 176 |  |  | 
4 | CC(C)Oc1ccccc1OCCN1CCC(CNS(=O)(=O)c2cc(Cl)ccc2F)CC1 | 7 | 870 | 133 |  |  | 
5 | COc1ccccc1OCCN1CC[C@@H](NS(=O)(=O)c2cc(Cl)ccc2F)C1 | 8 | 2354 | 289 |  |  | 
6 | CC(C)Oc1ccccc1OCCN1CC[C@H](NS(=O)(=O)c2cccc(Cl)c2F)C1 | > 109 | > 10000 | 92 |  |  | 
7 | CC(C)Oc1ccccc1OCCN1CCC(NS(=O)(=O)c2cc(Cl)ccc2F)CC1 | 3 | 293 | 118 |  |  | 
8 | CC(C)Oc1ccccc1OCCN1CCC(CNS(=O)(=O)c2cncc3ccccc23)CC1 | 9 | 578 | 67 |  |  | 
9 | COc1ccccc1OCCN1CC[C@H](NS(=O)(=O)c2cc(Cl)ccc2F)C1 |  | > 10000 | 214 |  |  | 
10 | COc1ccccc1OCCN1CCC(NS(=O)(=O)c2cccc3cccnc23)CC1 | 1 | 131 | 93 |  |  | 
11 | CC(C)Oc1ccccc1OCCN1CCC(CNS(=O)(=O)c2ccc(F)cc2)CC1 | 5 | 416 | 77 |  |  | 
12 | COc1ccccc1OCCN1CCC(NS(=O)(=O)c2cc(Cl)ccc2F)CC1 | 4 | 129 | 34 |  |  | 
13 | CC(C)Oc1ccccc1OCCN1CCC(NS(=O)(=O)c2cccc3cccnc23)CC1 | 3 | 194 | 73 |  |  | 
14 | COc1ccccc1OCCN1CC[C@H](NS(=O)(=O)c2cccc(Cl)c2F)C1 | > 29 | > 10000 | 348 |  |  | 
15 | CCOc1ccccc1OCCN[C@H](C)Cc1ccc(OC)c(S(N)(=O)=O)c1 [TAMSULOSIN] |  |  |  | 11 to 17 | 11 to 18 | 9.89
16 | CC(C)Oc1ccccc1OCCN1CCC(NS(=O)(=O)c2cccc(Cl)c2F)CC1 | 1 | 188 | 131 |  |  | 
17 | CC(C)Oc1ccccc1OCCN1CC[C@H](NS(=O)(=O)c2cc(Cl)ccc2F)C1 | > 41 | > 10000 | 242 |  |  | 
